Laboratory results published in ChEMBL document CHEMBL1152456, “A MurF inhibitor that disrupts cell wall biosynthesis in Escherichia coli” (Antimicrob Agents Chemother, 2007).
Converted amounts (≈) assume the structure as drawn. The source made the active and inactive calls. The rule behind the calls is not given here. Positions of bridges follow the written chain, without caps; N, C: chain ends. Non-standard residues stand in square brackets, D forms with d. Residues, ends and D or L forms follow the SMILES beside them. Dab = NCC[C@H](N)C(=O)O

How the values were obtained:
[1] = Inhibition of Escherichia coli MurF assessed as appearance of UDP-MurNAc-pentapeptide product by HPLC
Outline: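 HPLC assay of E. coli MurF. Enzyme at 4 nM final in 100 mM Tris-Cl pH 8.5, 5 mM ATP, 300 mM NaCl, preincubated 10 min at room temperature with compound or DMSO. D-Ala-D-Ala and a completed Mpl reaction supplying UDP-MurNAc-tripeptide were then added. Reaction ran 15 min at 37°C and was stopped with trifluoroacetic acid. Pentapeptide and tripeptide peaks were quantified by HPLC to give IC50.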

[2] = Binding affinity to Escherichia coli MurF by HTS assay in absence of ATP
[3] = test system: Staphylococcus aureus; assay: Antibacterial activity against Staphylococcus aureus ATCC 29213 by CLSI broth microdilution method; assay type: functional
Outline: (§1)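 MICs by CLSI broth microdilution in cation-adjusted Mueller-Hinton broth. Strains came from ATCC or an in-house collection; NovaBlue was purchased.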

[4] = Binding affinity to Escherichia coli MurF by HTS assay in presence of ATP
[5] = test system: Escherichia coli; assay: Antibacterial activity against LPS-deffective Escherichia coli OC2530 by CLSI broth microdilution method; assay type: functional; outline: as §1
[6] = test system: Escherichia coli; assay: Binding affinity to Escherichia coli MurF assessed as increase in enzyme melting temperature by thermofluor analysis in presence of ATP
Outline: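 ThermoFluor thermal shift binding assay on E. coli MurF run in the presence of ATP; read-out is the change in Tm.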

[7] = test system: Escherichia coli; assay: Antibacterial activity against Escherichia coli NovaBlue by CLSI broth microdilution method in presence of permeabilizer polymyxin B nonapeptide; assay type: functional; outline: as §1
[8] = test system: Enterococcus faecalis; assay: Antibacterial activity against Enterococcus faecalis ATCC 29212 by CLSI broth microdilution method; assay type: functional; outline: as §1
[9] = test system: Escherichia coli; assay: Antibacterial activity against Escherichia coli OC2605 by CLSI broth microdilution method; assay type: functional
Outline: (§2)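 Broth microdilution MIC following CLSI method, in cation-adjusted Mueller-Hinton broth; strains from ATCC or the company strain collection.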

[10] = test system: Escherichia coli; assay: Bactericidal activity against LPS-deffective Escherichia coli OC2530 assessed as log reduction in CFU at 2 times MIC after 3 hrs relative to control; assay type: functional
Outline: (§3)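 Killing. OC2530 at mid-log treated with 2x MIC compound. Aliquots taken from replicate Bioscreen wells at set times, serially diluted in PBS, spiral-plated and colonies counted. Mean ± SD of two independent experiments.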

[11] = test system: Escherichia coli; assay: Antibacterial activity against Escherichia coli ATCC 25922 by CLSI broth microdilution method; assay type: functional; outline: as §1
[12] = test system: Escherichia coli; assay: Antibacterial activity against Escherichia coli NovaBlue by CLSI broth microdilution method; assay type: functional; outline: as §1
[13] = test system: Pseudomonas aeruginosa; assay: Antibacterial activity against Pseudomonas aeruginosa ATCC 27853 by CLSI broth microdilution method; assay type: functional; outline: as §1
[14] = test system: Enterococcus faecium; assay: Antibacterial activity against Enterococcus faecium OC3312 by CLSI broth microdilution method; assay type: functional; outline: as §1
[15] = test system: Escherichia coli; assay: Antibacterial activity against mid-log culture of LPS-deffective Escherichia coli OC2530 assessed as cell lysis at 2 times MIC by optical density study; assay type: functional, organism-based
Outline: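 Growth curve. E. coli OC2530 grown with aeration to mid-log (A600 0.3), compound added at 2x MIC final. Samples transferred at once to replicate Bioscreen wells, 37°C with continuous shaking, A580 read every 15 min; 10 wells per culture.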

[16] = test system: Escherichia coli; assay: Antibacterial activity against Escherichia coli ATCC 25922 by CLSI broth microdilution method in presence of permeabilizer polymyxin B nonapeptide; assay type: functional; outline: as §1
[17] = test system: Escherichia coli; assay: Inhibition of Escherichia coli OC2530 MurF assessed as ratio of UDP-MurNAc-tripeptide/UDP-MurNAc-pentapeptide level at 2 times MIC after 30 mins by HPLC
Outline: (§4)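 UDP-precursor pools. 125 ml OC2530 cultures at A600 0.3 treated with 2x MIC compound or DMSO for 30 min. Cells chilled, washed in cold 0.9% NaCl and lysed in cold 5% trichloroacetic acid 30 min on ice. Supernatants ether-extracted six times. UDP-MurNAc-tripeptide and -pentapeptide purified and quantitated. One representative of two independent experiments.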

[18] = test system: Escherichia coli; assay: Antibacterial activity against LPS-deffective Escherichia coli OC2530 assessed as cell lysis at 2 times MIC by colony forming assay; assay type: functional, organism-based
[19] = test system: Staphylococcus aureus; assay: Antibacterial activity against methicillin-resistant Staphylococcus aureus COL OC3726 by CLSI broth microdilution method; assay type: functional; outline: as §2
[20] = test system: Staphylococcus aureus; assay: Antibacterial activity against Staphylococcus aureus OC4172 by CLSI broth microdilution method; assay type: functional; outline: as §1
[21] = test system: Escherichia coli; assay: Antibacterial activity against LPS-deffective Escherichia coli OC2530 by CLSI broth microdilution method in presence of permeabilizer polymyxin B nonapeptide; assay type: functional
[22] = test system: Escherichia coli; assay: Bactericidal activity against LPS-deffective Escherichia coli OC2530 assessed as log reduction in CFU at 2 times MIC after 30 mins relative to control; assay type: functional; outline: as §3
[23] = test system: Escherichia coli; assay: Antibacterial activity against Escherichia coli OC9040 by CLSI broth microdilution method; assay type: functional; outline: as §1
[24] = test system: Staphylococcus aureus; assay: Antibacterial activity against methicillin-resistant Staphylococcus aureus OC2878 by CLSI broth microdilution method; assay type: functional; outline: as §2
[25] = test system: Escherichia coli; assay: Ratio of Kd for Escherichia coli MurF in absence of ATP to Kd for Escherichia coli MurF in presence of ATP
[26] = test system: Escherichia coli; assay: Effect on muropeptide composition in LPS-deffective Escherichia coli OC2530 assessed as decrease in UDP-MurNAc-pentapeptide level at 2 times MIC after 30 mins relative to control; assay type: functional; parameters: scale not given: the % may be the effect or the level left; outline: as §4
[27] = test system: Escherichia coli; assay: Effect on muropeptide composition in LPS-deffective Escherichia coli OC2530 assessed as increase in UDP-MurNAc-tripeptide level at 2 times MIC after 30 mins relative to control; assay type: functional; outline: as §4

Structure (SMILES): COc1cccc(C(=O)NC(c2ccccc2OC)c2cc(Cl)c3cccnc3c2O)c1 (stereo unspecified)
- IC50 [1]: 1900 nM
- Kd [2]: 10 µM
- MIC [3]: > 32 µg/mL
- Kd [4]: 14 µM
- MIC [5]: > 32 µg/mL
- ΔTm [6]: 2.2 °C

Structure (SMILES): COc1cccc(C(=O)NC(c2ccc3c(c2)OCO3)c2cc(Cl)c3cccnc3c2O)c1 (stereo unspecified)
- IC50 [1]: 750 nM
- Kd [2]: 3.3 µM
- MIC [3]: > 32 µg/mL
- Kd [4]: 4.5 µM
- MIC [5]: > 32 µg/mL
- ΔTm [6]: 1.59 °C

Structure (SMILES): N[C@@H]1CONC1=O [CYCLOSERINE]
- MIC [7]: 64 µg/mL
- MIC [8]: 128 µg/mL (≈ 1250 µM)
- MIC [9]: 16 µg/mL (≈ 157 µM)
- Activity [10]: >5
- MIC [11]: 32 µg/mL (≈ 313 µM)
- MIC [12]: 64 µg/mL (≈ 627 µM)
- MIC [13]: > 128 µg/mL
- MIC [14]: 64 µg/mL (≈ 627 µM)
- MIC [3]: 32 µg/mL (≈ 313 µM)
- Activity [15]: Active
- MIC [16]: 32 µg/mL
- Ratio [17]: 30.3
- Activity [18]: Active
- MIC [19]: 32 µg/mL (≈ 313 µM)
- MIC [5]: 64 µg/mL (≈ 627 µM)
- MIC [20]: 32 µg/mL (≈ 313 µM)
- MIC [21]: 64 µg/mL
- Activity [22]: 0.5
- MIC [23]: 32 µg/mL (≈ 313 µM)
- MIC [24]: 64 µg/mL (≈ 627 µM)

Structure (SMILES): COc1ccc(C(=O)NC(c2ccc(OC)c(OC)c2)c2cc(Cl)c3cccnc3c2O)cc1 (stereo unspecified)
- IC50 [1]: 25000 nM
- MIC [3]: > 64 µg/mL
- MIC [5]: > 64 µg/mL
- ΔTm [6]: 0.74 °C

Structure (SMILES): Cc1ccc(C(NC(=O)c2ccccc2)c2ccc3cccnc3c2O)cc1 (stereo unspecified)
- IC50 [1]: 870 nM
- Kd [2]: 33 µM
- MIC [3]: 32 µg/mL (≈ 86.9 µM)
- Ratio [17]: 0.02
- Kd [4]: 20 µM
- MIC [5]: 32 µg/mL (≈ 86.9 µM)
- ΔTm [6]: 2.41 °C

Structure (SMILES): O=C(NC(c1ccc2c(c1)OCO2)c1ccc2cccnc2c1O)c1ccccc1 (stereo unspecified)
- IC50 [1]: 440 nM
- Kd [2]: 50 µM
- MIC [3]: 32 µg/mL (≈ 80.3 µM)
- Ratio [25]: 4
- Kd [4]: 12 µM
- MIC [5]: 32 µg/mL (≈ 80.3 µM)
- ΔTm [6]: 1.74 °C

Structure (SMILES): O=C(NC(c1ccccc1F)c1ccc2cccnc2c1O)c1ccccc1 (stereo unspecified)
- IC50 [1]: 800 nM
- Kd [2]: 20 µM
- MIC [3]: 32 µg/mL (≈ 85.9 µM)
- Kd [4]: 20 µM
- MIC [5]: 16 µg/mL (≈ 43 µM)
- ΔTm [6]: 3.35 °C

Structure (SMILES): CC(C)C[C@@H]1NC(=O)[C@@H](Cc2ccccc2)NC(=O)[C@H](CCN)NC(=O)[C@@H](NC(=O)[C@H](CCN)NC(=O)[C@@H](N)[C@@H](C)O)CCNC(=O)[C@H]([C@@H](C)O)NC(=O)[C@H](CCN)NC(=O)[C@H](CCN)NC1=O [POLYMYXIN B NONAPEPTIDE] (H-T[Dab][Dab][Dab][dF]L[Dab][Dab]T; lactam 3-C)
- MIC [12]: 25 µg/mL (≈ 26 µM)
- MIC [3]: 50 µg/mL (≈ 51.9 µM)
- MIC [5]: 6.2 µg/mL (≈ 6.44 µM)

Structure (SMILES): COc1cccc(C(=O)NC(/C=C/c2ccccc2)c2cc(Cl)c3cccnc3c2O)c1 (stereo unspecified)
- IC50 [1]: 1250 nM
- Kd [2]: 3.3 µM
- MIC [3]: > 32 µg/mL
- Kd [4]: 10 µM
- MIC [5]: > 32 µg/mL
- ΔTm [6]: 1.81 °C

Structure (SMILES): COc1ccc(C(NC(=O)c2ccccc2)c2ccc3cccnc3c2O)cc1OC (stereo unspecified)
- IC50 [1]: 16000 nM
- Kd [2]: 100 µM
- MIC [3]: 32 µg/mL (≈ 77.2 µM)
- Ratio [25]: 4
- Ratio [17]: 0.04
- Kd [4]: 14 µM
- MIC [5]: 8 µg/mL (≈ 19.3 µM)
- ΔTm [6]: 2.86 °C

Structure (SMILES): COc1ccc(C(NC(=O)c2cccc(OC)c2)c2cc(Cl)c3cccnc3c2O)cc1 (stereo unspecified)
- IC50 [1]: 330 nM
- Kd [2]: 2.5 µM
- MIC [3]: > 32 µg/mL
- Kd [4]: 11 µM
- MIC [5]: > 32 µg/mL
- ΔTm [6]: 1.82 °C

Structure (SMILES): O=C(Nc1ccc(F)cc1)OC(CCN1CCC(O)(c2ccc(Cl)cc2)CC1)c1ccccc1 (stereo unspecified)
- MIC [7]: 16 µg/mL
- MIC [8]: 16 µg/mL (≈ 33.1 µM)
- MIC [9]: > 32 µg/mL
- Activity [26]: 50%
- Activity [10]: 5
- MIC [11]: > 32 µg/mL
- MIC [12]: > 64 µg/mL
- MIC [13]: > 32 µg/mL
- IC50 [1]: 26000 nM
- MIC [14]: 16 µg/mL (≈ 33.1 µM)
- MIC [3]: 16 µg/mL (≈ 33.1 µM)
- Activity [15]: Active
- MIC [16]: 16 µg/mL
- Activity [18]: Active
- fold change (FC) [27]: 15
- MIC [19]: 16 µg/mL (≈ 33.1 µM)
- MIC [5]: 8 µg/mL (≈ 16.6 µM)
- MIC [20]: 8 µg/mL (≈ 16.6 µM)
- MIC [21]: 4 µg/mL
- Activity [22]: 1
- MIC [23]: > 32 µg/mL
- MIC [24]: 16 µg/mL (≈ 33.1 µM)
